The test system of assay [1] is Plasmodium falciparum. Description: In vitro antimalarial activity against Plasmodium falciparum K1 by [3H]hypoxanthine uptake. Type of assay: functional, organism-based.
For assay [2], the system named is Plasmodium falciparum. The assay is described as follows: In vitro antimalarial activity against Plasmodium falciparum HB3 by [3H]hypoxanthine uptake. Type of assay: functional, organism-based.
The test system of assay [3] is HL-60. Description: Inhibitory concentration against HL60 cells. As to conditions: Homo sapiens. The format is functional, cell-based. The gist of the method: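 HL60 (2.5 × 10⁴/well) or Jurkat (1 × 10⁵/well) in RPMI-1640 with 10% FBS and 1% L-glutamine, 5% CO2, 37 °C. Exposed to 10⁻¹⁰–10⁻⁴ M for 72 h, final DMSO below 0.5% v/v. [3H]-thymidine (0.5 μCi) added for the final 24 h. Incorporation counted by β-scintillation.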

Assay [4] deals with Jurkat. Description: Inhibitory concentration against Jurkat cells. The format is functional, cell-based. As to conditions: Homo sapiens. The gist of the method:
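Jurkat cells were grown in RPMI-1640 with 10% v/v FBS and 1% v/v L-glutamine at 37 °C under humidified 5% CO2, kept below 1 × 10⁶ cells/mL, with viability above 95%. Cells were plated at 1 × 10⁵/well and exposed to 10⁻¹⁰–10⁻⁴ M drug for 72 h, with final DMSO below 0.5% v/v. [³H]-thymidine (0.5 μCi/well) was added at 48 h for the final 24 h, and incorporation was read by β-scintillation counting.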

Our source for the IC50 values is ChEMBL document CHEMBL1149086, “Antimalarial and antitumor evaluation of novel C-10 non-acetal dimers of 10beta-(2-hydroxyethyl)deoxoartemisinin” (J Med Chem, 2004).

By IC50 is commonly meant the concentration that gives 50% inhibition.

Turning to `C[C@H]1[C@@H](CCOC(=O)c2ccc(C(=O)OCC[C@H]3O[C@@H]4O[C@]5(C)CC[C@H]6[C@H](C)CC[C@@H]([C@H]3C)[C@@]46OO5)cc2)O[C@@H]2O[C@]3(C)CC[C@H]4[C@H](C)CC[C@@H]1[C@@]24OO3`, inhibition in assay [1] was half-maximal at 4.6 nM (IC50).

For the compound `C[C@H]1[C@@H](CCOCc2ccccc2COCC[C@H]2O[C@@H]3O[C@]4(C)CC[C@H]5[C@H](C)CC[C@@H]([C@H]2C)[C@@]35OO4)O[C@@H]2O[C@]3(C)CC[C@H]4[C@H](C)CC[C@@H]1[C@@]24OO3`, the 50% inhibitory concentration (IC50) in assay [1] is 2.9 nM; in assay [2], 1.3 nM.

As to `C[C@H]1[C@@H](CCOC(=O)c2cccc(C(=O)OCC[C@H]3O[C@@H]4O[C@]5(C)CC[C@H]6[C@H](C)CC[C@@H]([C@H]3C)[C@@]46OO5)c2)O[C@@H]2O[C@]3(C)CC[C@H]4[C@H](C)CC[C@@H]1[C@@]24OO3`, the half-maximal inhibitory concentration (IC50) in assay [1] was found to be 42.2 nM.

With `C[C@H]1[C@@H](CCOCc2ccc(COCC[C@H]3O[C@@H]4O[C@]5(C)CC[C@H]6[C@H](C)CC[C@@H]([C@H]3C)[C@@]46OO5)cc2)O[C@@H]2O[C@]3(C)CC[C@H]4[C@H](C)CC[C@@H]1[C@@]24OO3`, the IC50 in assay [1] was 2.4 nM.

For the compound `C[C@H]1[C@@H](CCOC(=O)c2ccccc2C(=O)OCC[C@H]2O[C@@H]3O[C@]4(C)CC[C@H]5[C@H](C)CC[C@@H]([C@H]2C)[C@@]35OO4)O[C@@H]2O[C@]3(C)CC[C@H]4[C@H](C)CC[C@@H]1[C@@]24OO3`, the half-maximal inhibitory concentration (IC50) in assay [1] amounted to 2.6 nM; in assay [2], 1.6 nM.

Turning to `C[C@H]1[C@@H](CCOCc2cccc(COCC[C@H]3O[C@@H]4O[C@]5(C)CC[C@H]6[C@H](C)CC[C@@H]([C@H]3C)[C@@]46OO5)c2)O[C@@H]2OC3(C)CC[C@H]4[C@H](C)CC[C@@H]1[C@@]24OO3` (single isomer, unassigned), the concentration for half-maximal inhibition (IC50) came to 2.7 nM in assay [1] and 2.1 nM in assay [2].

In assay [1], `C[C@@H]1CC[C@H]2[C@@H](C)C(=O)O[C@@H]3O[C@@]4(C)CC[C@@H]1[C@]32OO4` [ARTEMISININ] came in with a concentration for half-maximal inhibition (IC50) of 12.3 nM.

As to `COc1cccc2c1C(=O)c1c(O)c3c(c(O)c1C2=O)C[C@@](O)(C(=O)CO)C[C@@H]3O[C@H]1C[C@H](N)[C@H](O)[C@H](C)O1` [DOXORUBICIN], the IC50 in assay [3] was 510 nM; in assay [4], 1700 nM.

The compound `COP(=O)(OC)OCC[C@H]1O[C@@H]2O[C@]3(C)CC[C@H]4[C@H](C)CC[C@@H]([C@H]1C)[C@@]24OO3` registered a half-maximal inhibitory concentration (IC50) in assay [1] of 2.2 nM.

On to `C[C@H]1[C@@H](CCOC(=O)CCCC(=O)OCC[C@H]2O[C@@H]3OC4(C)CC[C@H]5[C@H](C)CC[C@@H]([C@H]2C)[C@@]35OO4)O[C@@H]2OC3(C)CC[C@H]4[C@H](C)CC[C@@H]1[C@@]24OO3` (single isomer, unassigned), for which the IC50 was determined as 2.4 nM in assay [1] and 1.1 nM in assay [2].

With `CC(=O)C1C(=O)C=C(C)OC1=O` (stereo not given) [DEHYDROACETIC ACID], the IC50 stood at 1210 nM in assay [3] and 101000 nM in assay [4].

Turning to `C[C@H]1[C@@H](CCOP(=O)(Oc2ccccc2)Oc2ccccc2)O[C@@H]2O[C@]3(C)CC[C@H]4[C@H](C)CC[C@@H]1[C@@]24OO3`, in assay [1], 3.1 nM corresponded to half-maximal inhibition (IC50).

As to `C[C@H]1[C@@H](CCOC(=O)CCC(=O)OCC[C@H]2O[C@@H]3OC4(C)CC[C@H]5[C@H](C)CC[C@@H]([C@H]2C)[C@@]35OO4)O[C@@H]2OC3(C)CC[C@H]4[C@H](C)CC[C@@H]1[C@@]24OO3` (single isomer, unassigned), the IC50 in assay [1] is 1.8 nM; in assay [2], 1.4 nM.
